What was measured:
Format in all cases: functional
Pseudomonas aeruginosa [1] = experiment: Antibacterial activity against Pseudomonas aeruginosa at 20 ug/ml by agar plate diffusion technique; conditions: read-out: IZ
Escherichia coli [2] = experiment: Antibacterial activity against Escherichia coli at 10 ug/ml by agar plate diffusion technique; conditions: read-out: IZ
Staphylococcus aureus [3] = experiment: Antibacterial activity against Staphylococcus aureus at 10 ug/ml by agar plate diffusion technique; conditions: read-out: IZ
Staphylococcus aureus [4] = experiment: Antibacterial activity against Staphylococcus aureus at 20 ug/ml by agar plate diffusion technique; conditions: read-out: IZ
Rattus norvegicus [5] = experiment: Antiinflammatory activity in Wistar Albino rat assessed as inhibition of carrageenan-induced paw oedema at 20 mg/kg after 4 hrs relative to control
How it was run: (§1)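 Wistar albino rats, 150–200 g, six per group, dosed orally with a 20 mg/kg suspension; control gets 0.1 ml 1% gum acacia. After 30 min, 0.1 ml 1% carrageenan in saline is injected subplantar into the right hind paw. Paw volume is read by plethysmograph at 0–4 h. Inhibition = 100(1 − Vtest/Vcontrol) on mean volume increase.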

Mus musculus [6] = experiment: Analgesic activity in Swiss mouse assessed as increase in reaction time at 20 mg/kg, po after 90 mins by Eddy's hot plate technique
How it was run: (§2)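 Swiss mice of either sex, 25–35 g, placed one at a time on a hot plate held at 55 °C. End point is paw licking or jumping, whichever comes first, with a 15 s cut-off to avoid paw injury. Reaction time is recorded and reported as percent increase in reaction time.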

Rattus norvegicus [7] = experiment: Antiinflammatory activity in Wistar Albino rat assessed as inhibition of carrageenan-induced paw oedema at 20 mg/kg after 1 hr relative to control; how it was run: as §1
Escherichia coli [8] = experiment: Antibacterial activity against Escherichia coli at 20 ug/ml by agar plate diffusion technique; conditions: read-out: IZ
Pseudomonas aeruginosa [9] = experiment: Antibacterial activity against Pseudomonas aeruginosa at 30 ug/ml by agar plate diffusion technique; conditions: read-out: IZ
Rattus norvegicus [10] = experiment: Antiinflammatory activity in Wistar Albino rat assessed as inhibition of carrageenan-induced paw oedema at 20 mg/kg after 2 hrs relative to control; how it was run: as §1
Escherichia coli [11] = experiment: Antibacterial activity against Escherichia coli at 30 ug/ml by agar plate diffusion technique; conditions: read-out: IZ
Bacillus subtilis [12] = experiment: Antibacterial activity against Bacillus subtilis at 20 ug/ml by agar plate diffusion technique; conditions: read-out: IZ
Rattus norvegicus [13] = experiment: Antiinflammatory activity in Wistar Albino rat assessed as inhibition of carrageenan-induced paw oedema at 20 mg/kg after 3 hrs relative to control; how it was run: as §1
Aspergillus niger [14] = experiment: Antifungal activity against Aspergillus niger at 10 ug/ml by paper disc method; conditions: read-out: IZ
Staphylococcus aureus [15] = experiment: Antibacterial activity against Staphylococcus aureus at 30 ug/ml by agar plate diffusion technique; conditions: read-out: IZ
Aspergillus niger [16] = experiment: Antifungal activity against Aspergillus niger at 20 ug/ml by paper disc method; conditions: read-out: IZ
Mus musculus [17] = experiment: Analgesic activity in Swiss mouse assessed as increase in reaction time at 20 mg/kg, po after 30 mins by Eddy's hot plate technique; how it was run: as §2
Bacillus subtilis [18] = experiment: Antibacterial activity against Bacillus subtilis at 30 ug/ml by agar plate diffusion technique; conditions: read-out: IZ
Mus musculus [19] = experiment: Analgesic activity in Swiss mouse assessed as increase in reaction time at 20 mg/kg, po after 60 mins by Eddy's hot plate technique; how it was run: as §2
Pseudomonas aeruginosa [20] = experiment: Antibacterial activity against Pseudomonas aeruginosa at 10 ug/ml by agar plate diffusion technique; conditions: read-out: IZ
Candida albicans [21] = experiment: Antifungal activity against Candida albicans at 20 ug/ml by paper disc method; conditions: read-out: IZ
Candida albicans [22] = experiment: Antifungal activity against Candida albicans at 30 ug/ml by paper disc method; conditions: read-out: IZ
Candida albicans [23] = experiment: Antifungal activity against Candida albicans at 10 ug/ml by paper disc method; conditions: read-out: IZ
Aspergillus niger [24] = experiment: Antifungal activity against Aspergillus niger at 30 ug/ml by paper disc method; conditions: read-out: IZ
Bacillus subtilis [25] = experiment: Antibacterial activity against Bacillus subtilis at 10 ug/ml by agar plate diffusion technique; conditions: read-out: IZ

Row | SMILES | zone of inhibition at 20 µg/mL (Pseudomonas aeruginosa [1]) [mm] | zone of inhibition at 10 µg/mL (Escherichia coli [2]) [mm] | zone of inhibition at 10 µg/mL (Staphylococcus aureus [3]) [mm] | zone of inhibition at 20 µg/mL (Staphylococcus aureus [4]) [mm] | inhibition in vivo at 20 mg/kg (Rattus norvegicus [5]) [%] | Activity (Mus musculus [6]) [%] | inhibition in vivo at 20 mg/kg (Rattus norvegicus [7]) [%] | zone of inhibition at 20 µg/mL (Escherichia coli [8]) [mm] | zone of inhibition at 30 µg/mL (Pseudomonas aeruginosa [9]) [mm] | inhibition in vivo at 20 mg/kg (Rattus norvegicus [10]) [%] | zone of inhibition at 30 µg/mL (Escherichia coli [11]) [mm] | zone of inhibition at 20 µg/mL (Bacillus subtilis [12]) [mm] | inhibition in vivo at 20 mg/kg (Rattus norvegicus [13]) [%] | zone of inhibition at 10 µg/mL (Aspergillus niger [14]) [mm] | zone of inhibition at 30 µg/mL (Staphylococcus aureus [15]) [mm] | zone of inhibition at 20 µg/mL (Aspergillus niger [16]) [mm] | Activity (Mus musculus [17]) [%] | zone of inhibition at 30 µg/mL (Bacillus subtilis [18]) [mm] | Activity (Mus musculus [19]) [%] | zone of inhibition at 10 µg/mL (Pseudomonas aeruginosa [20]) [mm] | other results
1 | COc1ccc(Cc2nnc3sc(-c4cc(O)nc(O)c4)nn23)cc1OC | 8.9 | 4.26 | 4.61 | 8.93 | 20.8 | 23.45 | 10.5 | 8.1 | 13.1 | 12.9 | 13.3 | 8.12 | 17.1 | 4.16 | 13.9 | 7.84 | 5.71 | 13.9 | 14.1 | 4.63 | zone of inhibition at 20 µg/mL (Candida albicans [21]): 6.82 mm; zone of inhibition at 30 µg/mL (Candida albicans [22]): 13.9 mm; zone of inhibition at 10 µg/mL (Candida albicans [23]): 3.82 mm; zone of inhibition at 30 µg/mL (Aspergillus niger [24]): 11.9 mm; zone of inhibition at 10 µg/mL (Bacillus subtilis [25]): 4.58 mm
2 | Cc1occc1-c1nnc2sc(-c3ccnc(F)c3)nn12 | 15.2 | 8.54 | 7.9 | 14.2 | 24.4 | 16.43 | 16.7 | 14.3 | 21.3 | 18.2 | 20.8 | 14.8 | 20.4 | 7.36 | 20.2 | 13 | 4.13 | 19.9 | 6.2 | 8.39 | zone of inhibition at 20 µg/mL (Candida albicans [21]): 16.6 mm; zone of inhibition at 30 µg/mL (Candida albicans [22]): 23.8 mm; zone of inhibition at 10 µg/mL (Candida albicans [23]): 8.82 mm; zone of inhibition at 30 µg/mL (Aspergillus niger [24]): 22.7 mm; zone of inhibition at 10 µg/mL (Bacillus subtilis [25]): 8.12 mm
3 | COc1ccc(Cc2nnc3sc(Cc4c[nH]c5ccccc45)nn23)cc1OC | 8.23 | 4.9 | 4.59 | 7.38 | 28.5 | 31.88 | 16.1 | 8.22 | 12.4 | 26.8 | 12.5 | 7.32 | 28.3 | 5.24 | 12.2 | 9.62 | 13.16 | 12.7 | 25 | 4.25 | zone of inhibition at 20 µg/mL (Candida albicans [21]): 7.46 mm; zone of inhibition at 30 µg/mL (Candida albicans [22]): 10.2 mm; zone of inhibition at 10 µg/mL (Candida albicans [23]): 4.1 mm; zone of inhibition at 30 µg/mL (Aspergillus niger [24]): 11.1 mm; zone of inhibition at 10 µg/mL (Bacillus subtilis [25]): 4.33 mm
4 | Cc1occc1-c1nnc2sc(-c3cc(O)nc(O)c3)nn12 | 9.81 | 5.38 | 6.07 | 10.8 | 21.7 | 19.35 | 6.25 | 8.79 | 14.2 | 11.4 | 14.1 | 10.4 | 16.5 | 5.14 | 14.5 | 8.48 | 4.35 | 14.8 | 11.45 | 5.95 | zone of inhibition at 20 µg/mL (Candida albicans [21]): 10 mm; zone of inhibition at 30 µg/mL (Candida albicans [22]): 17.3 mm; zone of inhibition at 10 µg/mL (Candida albicans [23]): 5.34 mm; zone of inhibition at 30 µg/mL (Aspergillus niger [24]): 14.8 mm; zone of inhibition at 10 µg/mL (Bacillus subtilis [25]): 6.02 mm
5 | Cc1occc1-c1nnc2n1NC(c1ccc([N+](=O)[O-])o1)S2 (stereo not given) | 11.8 | 5.78 | 6.11 | 11.5 | 24.9 | 26.85 | 15.6 | 11 | 17.1 | 18.1 | 16.9 | 11.5 | 22.8 | 5.48 | 17.5 | 10.4 | 5.34 | 17.2 | 15.68 | 6.12 | zone of inhibition at 20 µg/mL (Candida albicans [21]): 11.1 mm; zone of inhibition at 30 µg/mL (Candida albicans [22]): 15.8 mm; zone of inhibition at 10 µg/mL (Candida albicans [23]): 5.89 mm; zone of inhibition at 30 µg/mL (Aspergillus niger [24]): 15.3 mm; zone of inhibition at 10 µg/mL (Bacillus subtilis [25]): 6.25 mm
6 | Cc1occc1-c1nnc2sc(-c3ccnc(Cl)c3)nn12 | 13.8 | 7.48 | 7.82 | 14.7 | 27.1 | 20.34 | 10.1 | 14.8 | 20.6 | 15.3 | 20.2 | 14.6 | 24.1 | 7.38 | 19.2 | 14.3 | 6.04 | 20.4 | 11.35 | 7.79 | zone of inhibition at 20 µg/mL (Candida albicans [21]): 14 mm; zone of inhibition at 30 µg/mL (Candida albicans [22]): 21.9 mm; zone of inhibition at 10 µg/mL (Candida albicans [23]): 7.26 mm; zone of inhibition at 30 µg/mL (Aspergillus niger [24]): 20.7 mm; zone of inhibition at 10 µg/mL (Bacillus subtilis [25]): 7.82 mm
7 | Cc1cc(-c2nn3c(-c4ccoc4C)nnc3s2)c2ccccc2n1 | 11.8 | 6.28 | 7.1 | 13.7 | 26.3 | 20.34 | 7.23 | 10.5 | 16.8 | 13.4 | 17 | 12.5 | 18.6 | 6 | 17.9 | 13.5 | 6.04 | 17.1 | 11.35 | 6 | zone of inhibition at 20 µg/mL (Candida albicans [21]): 12.6 mm; zone of inhibition at 30 µg/mL (Candida albicans [22]): 19 mm; zone of inhibition at 10 µg/mL (Candida albicans [23]): 5.84 mm; zone of inhibition at 30 µg/mL (Aspergillus niger [24]): 17.4 mm; zone of inhibition at 10 µg/mL (Bacillus subtilis [25]): 7.38 mm
8 | COc1ccc2[nH]c(C)c(Cc3nn4c(Cc5ccc(OC)c(OC)c5)nnc4s3)c2c1 | 7.42 | 4.48 | 4.06 | 8.08 | 28.4 | 29.04 | 10.5 | 7.42 | 12.6 | 16.2 | 12.4 | 7.21 | 21.4 | 4.9 | 12 | 7.58 | 19.23 | 12.3 | 27.82 | 4.04 | zone of inhibition at 20 µg/mL (Candida albicans [21]): 8.02 mm; zone of inhibition at 30 µg/mL (Candida albicans [22]): 12.1 mm; zone of inhibition at 10 µg/mL (Candida albicans [23]): 4.62 mm; zone of inhibition at 30 µg/mL (Aspergillus niger [24]): 10.8 mm; zone of inhibition at 10 µg/mL (Bacillus subtilis [25]): 4.07 mm

From ChEMBL document CHEMBL1147862, “Studies on synthesis and pharmacological activities of 3,6-disubstituted-1,2,4-triazolo[3,4-b]-1,3,4-thiadiazoles and their dihydro analogues” (2007)
